The results in this text go back to ChEMBL document CHEMBL1131181, “Abasic analogues of TSAO-T as the first sugar derivatives that specifically inhibit HIV-1 reverse transcriptase” (J Med Chem, 1998).

The subject of assay [1] is MT4. Nature of the assay: compound was tested for antiviral activity against HIV-2 ([…]) in MT-4 cell line, activity expressed as concentration required to protect 50% of the virus-infected cells against destruction by the virus. Format: functional, cell-based. The following applies: Homo sapiens.
For assay [2], the system named is MT4. Nature of the assay: Cytostatic concentration test against mock infected human cells of MT-4 cell line. Type of assay: functional. The gist of the method: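 MT-4 cells at 5 × 10⁵ cells/mL, mock-infected, combined with compound dilutions and held 5 days at 37 °C. Viable cells were counted in a blood-cell-counting chamber after Trypan blue staining. CC₅₀ is the concentration that cuts the viable cell number by 50%.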

Assay [3] has as its system Human immunodeficiency virus 1. Nature of the assay: compound was tested for antiviral activity against HIV-1 (3B) in MT-4 cell line, activity expressed as concentration required to protect 50% of the virus-infected cells against destruction by the virus. Type of assay: functional, organism-based. To be noted: Human immunodeficiency virus 1, MT4.
For assay [4], the system named is Human immunodeficiency virus 1. Nature of the assay: In vitro antiviral activity against HIV-1 (IIIB) in CEM (human leukemia) cells. Format: functional, organism-based. The following applies: Human immunodeficiency virus 1, CCRF-CEM. The gist of the method:
(§1)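 CEM cells at 250 000 cells/mL were infected with HIV-1(III_B) or HIV-2(ROD) at 100 CCID₅₀/mL, then added to compound dilutions. After 4 days at 37 °C, cultures were scored for syncytium formation. EC₅₀ is the concentration that inhibits syncytium formation by 50%.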

Assay [5] relates to CCRF-CEM. Nature of the assay: compound was tested for cytostatic concentration against mock infected cells of CEM cell line. Format: functional. The following applies: Homo sapiens. The gist of the method:
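Uninfected CEM cells at 250 000 cells/mL were cultured with compound dilutions for 4 days at 37 °C. CC₅₀ is the concentration that inhibits CEM cell proliferation by 50%.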

Assay [6] relates to Human immunodeficiency virus 2. Nature of the assay: In vitro antiviral activity against HIV-2 (ROD) in CEM (human leukemia) cells. Type of assay: functional, organism-based. The following applies: Human immunodeficiency virus 2, CCRF-CEM. The gist of the method: as §1

pEC50: −log10 of the molar value. Where only a bound is given, the exact number is not on record here.

Turning to `COC1OC(CO[Si](C)(C)C(C)(C)C)C2(OS(=O)(=O)C=C2N)C1O[Si](C)(C)C(C)(C)C` (stereo not given), the pEC50 – broadly, −log10 of the EC50, conventionally taken in molar units – in assay [1] was < 3.70; in assay [3], 4.68. The CC50 (in general, the concentration giving 50% cytotoxicity) in assay [2] was > 200 µM.
In the case of `CC(C)(C)[Si](C)(C)OC[C@H]1O[C@@H](N2CCC(=O)NC2=O)[C@H](O[Si](C)(C)C(C)(C)C)[C@]12OS(=O)(=O)C=C2N`, the pEC50 in assay [1] was < 5.70; in assay [4], 6.51; in assay [3], 6.04. For the same molecule, the CC50 in assay [5] turned out to be 19 µM; in assay [2], 21 µM.
Consider `CSc1ccc(NC(=O)N[C@@H]2O[C@H](CO[Si](C)(C)C(C)(C)C)[C@@]3(OS(=O)(=O)C=C3N)[C@H]2O[Si](C)(C)C(C)(C)C)cc1`, for which the pEC50 in assay [1] was < 5.00; in assay [6] it was < 5.00; in assay [4], 5.30; in assay [3], 5.35. For the same molecule, the CC50 in assay [5] amounted to 22 µM; in assay [2], 29 µM.
Turning to `CC(C)(C)[Si](C)(C)OC[C@H]1O[C@@H](NC(N)=O)[C@H](O[Si](C)(C)C(C)(C)C)[C@]12OS(=O)(=O)C=C2N`, the pEC50 in assay [1] is < 3.60; in assay [6] it was < 4.30; in assay [4], 4.05; in assay [3] it was 4.05. Moreover, the cytotoxic concentration (CC50) in assay [5] and in assay [2] was > 250 µM in each case.
Take `C=C(C)C(=O)NC(=O)N[C@@H]1O[C@H](CO[Si](C)(C)C(C)(C)C)[C@@]2(OS(=O)(=O)C=C2N)[C@H]1O[Si](C)(C)C(C)(C)C`: the pEC50 in assay [1] is < 5.19; in assay [6], < 5.19; in assay [4], 6.25; in assay [3] it was 6.23. Besides, the values for the CC50 in assay [5] and in assay [2] were 6.1 µM and 8.6 µM, respectively.
`CC(C)(C)[Si](C)(C)OC[C@H]1O[C@@H](NC(=S)Nc2ccccc2)[C@H](O[Si](C)(C)C(C)(C)C)[C@]12OS(=O)(=O)C=C2N`: the pEC50 in assay [1], in assay [6], in assay [4] and in assay [3] was < 5.70 in each case. The CC50 was 4.1 µM in assay [5] and 3.7 µM in assay [2].
Turning to `CC(C)(C)[Si](C)(C)OC[C@H]1O[C@H](NC(N)=O)[C@H](O[Si](C)(C)C(C)(C)C)[C@]12OS(=O)(=O)C=C2N`, the pEC50 is < 3.60 in assay [1], < 4.30 in assay [6], 4.24 in assay [4] and < 3.60 in assay [3]. Also, the CC50 in assay [5] is 203 µM; in assay [2] it was > 250 µM.
On to `CCNC(=O)N[C@@H]1O[C@H](CO[Si](C)(C)C(C)(C)C)[C@@]2(OS(=O)(=O)C=C2N)[C@H]1O[Si](C)(C)C(C)(C)C.CCNC(=O)N[C@H]1O[C@H](CO[Si](C)(C)C(C)(C)C)[C@@]2(OS(=O)(=O)C=C2N)[C@H]1O[Si](C)(C)C(C)(C)C`, for which the pEC50 in assay [1], in assay [6], in assay [4] and in assay [3] was < 5.00 each time. The figures for the CC50 in assay [5] and in assay [2] were 20 µM and 19 µM, respectively.
Consider `COC(=O)c1ccccc1NC(=O)N[C@@H]1O[C@H](CO[Si](C)(C)C(C)(C)C)[C@@]2(OS(=O)(=O)C=C2N)[C@H]1O[Si](C)(C)C(C)(C)C`, for which the pEC50 in assay [1] is < 5.70; in assay [6], < 5.70; in assay [4], < 5.70; in assay [3], 5.51. In addition, the results for the CC50 in assay [5] and in assay [2] were 3.8 µM and 17 µM, respectively.
Turning to `CC(C)(C)[Si](C)(C)OC[C@H]1O[C@@H](OCc2ccccc2)[C@H](O[Si](C)(C)C(C)(C)C)[C@]12OS(=O)(=O)C=C2N`, the pEC50 in assay [1] was < 5.19; in assay [6], < 5.19; in assay [4] it was < 5.19; in assay [3] it was 5.31. The CC50 amounted to 11 µM in assay [5] and 12 µM in assay [2].
For `CC(C)(C)[Si](C)(C)OC[C@H]1O[C@@H](NC(=O)Nc2ccccc2)[C@H](O[Si](C)(C)C(C)(C)C)[C@]12OS(=O)(=O)C=C2N`, the pEC50 is < 5.00 in assay [1], < 5.00 in assay [6], < 5.00 in assay [4] and 5.29 in assay [3]. The CC50 came to 10 µM in assay [5] and 14 µM in assay [2].
In the case of `CC(C)(C)[Si](C)(C)OC[C@H]1O[C@@H](n2ccc(=O)[nH]c2=O)[C@H](O[Si](C)(C)C(C)(C)C)C12OS(=O)(=O)C=C2N` (stereo not given in full), the pEC50 was < 4.70 in assay [1] and 6.74 in assay [3]. This molecule also displayed a CC50 in assay [2] of 13 µM.
On to `CSc1ccc(NC(=O)N[C@H]2O[C@H](CO[Si](C)(C)C(C)(C)C)[C@@]3(OS(=O)(=O)C=C3N)[C@H]2O[Si](C)(C)C(C)(C)C)cc1`, for which the pEC50 was < 5.00 in assay [1], < 5.70 in assay [6], < 5.70 in assay [4] and 5.38 in assay [3]. The results for the CC50 in assay [5] and in assay [2] were 6.4 µM and 17 µM, respectively.
As to `Cc1cn([C@@H]2O[C@H](CO[Si](C)(C)C(C)(C)C)C3(OS(=O)(=O)C=C3N)[C@H]2O[Si](C)(C)C(C)(C)C)c(=O)[nH]c1=O` (stereo not given in full), the pEC50 was < 4.70 in assay [1], < 4.70 in assay [6], 7.22 in assay [4] and 7.22 in assay [3]. The CC50 in assay [2] was found to be 14 µM.
As to `CC(C)(C)[Si](C)(C)OC[C@H]1O[C@@H](N)[C@H](O[Si](C)(C)C(C)(C)C)[C@]12OS(=O)(=O)C=C2N`, the pEC50 in assay [1], in assay [6], in assay [4] and in assay [3] was < 5.00 each time. In addition, the 50% cytotoxic concentration (CC50) in assay [5] amounted to 16 µM; in assay [2], 21 µM.
For `CC(=O)N[C@@H]1O[C@H](CO[Si](C)(C)C(C)(C)C)[C@@]2(OS(=O)(=O)C=C2N)[C@H]1O[Si](C)(C)C(C)(C)C`, the pEC50 is < 5.10 in assay [1], < 5.10 in assay [6], 5.59 in assay [4] and 5.59 in assay [3]. The CC50 in assay [2] came out at 13 µM.
Consider `CC(C)(C)[Si](C)(C)OC[C@H]1O[C@@H](N=[N+]=[N-])[C@H](O[Si](C)(C)C(C)(C)C)[C@]12OS(=O)(=O)C=C2N`, for which the pEC50 in assay [1], in assay [6], in assay [4] and in assay [3] was < 3.70 throughout. Further, the CC50 in assay [5] and in assay [2] was > 200 µM throughout.
As to `CC(C)(C)[Si](C)(C)OC[C@H]1O[C@@H](NC(=O)NC(=O)c2ccccc2)[C@H](O[Si](C)(C)C(C)(C)C)[C@]12OS(=O)(=O)C=C2N`, the pEC50 was < 4.30 in assay [1], < 4.30 in assay [6], 5.15 in assay [4] and 4.80 in assay [3]. Moreover, the CC50 is 48 µM in assay [5] and 90 µM in assay [2].
Regarding `CC(C)(C)[Si](C)(C)OC[C@H]1O[C@H](NC(=O)NC(=O)c2ccccc2)[C@H](O[Si](C)(C)C(C)(C)C)[C@]12OS(=O)(=O)C=C2N`, the pEC50 in assay [1], in assay [6], in assay [4] and in assay [3] was < 3.60 throughout. Further, the CC50 was 24 µM in assay [5] and > 250 µM in assay [2].
In the case of `CC(C)(C)[Si](C)(C)OC[C@H]1O[C@@H](OCc2ccccc2)[C@H](O[Si](C)(C)C(C)(C)C)[C@@]12OS(=O)(=O)C=C2N`, the pEC50 in assay [1] was < 5.19; in assay [6], < 5.19; in assay [4], < 5.19; in assay [3] it was 5.34. In addition, the CC50 came out at 11 µM in assay [5] and 13 µM in assay [2].
Take `COC(=O)c1ccccc1NC(=O)N[C@H]1O[C@H](CO[Si](C)(C)C(C)(C)C)[C@@]2(OS(=O)(=O)C=C2N)[C@H]1O[Si](C)(C)C(C)(C)C`: the pEC50 in assay [1] is < 5.00; in assay [6] it was < 5.00; in assay [4], 5.35; in assay [3] it was 5.28. The CC50 in assay [5] was determined as 22 µM; in assay [2], 26 µM.
In the case of `C=C(C)C(=O)NC(=O)N[C@H]1O[C@H](CO[Si](C)(C)C(C)(C)C)[C@@]2(OS(=O)(=O)C=C2N)[C@H]1O[Si](C)(C)C(C)(C)C`, the pEC50 is < 5.89 in assay [1], < 5.19 in assay [6], < 5.19 in assay [4] and < 5.89 in assay [3]. The CC50 in assay [5] is 6.4 µM; in assay [2], 2.7 µM.
Consider `CC(=O)NC(=O)N[C@@H]1O[C@H](CO[Si](C)(C)C(C)(C)C)[C@@]2(OS(=O)(=O)C=C2N)[C@H]1O[Si](C)(C)C(C)(C)C`, for which the pEC50 is < 5.00 in assay [1], < 5.00 in assay [6], 6.19 in assay [4] and 6.05 in assay [3]. In addition, the CC50 in assay [5] worked out at 15 µM; in assay [2] it was 26 µM.
On to `CC(C)(C)[Si](C)(C)OC[C@H]1O[C@H](NC(=O)Nc2ccccc2)[C@H](O[Si](C)(C)C(C)(C)C)[C@]12OS(=O)(=O)C=C2N`, for which the pEC50 is < 5.70 in assay [1], < 5.70 in assay [6], 6.19 in assay [4] and 6.23 in assay [3]. Further, the CC50 is 4.2 µM in assay [5] and 4.3 µM in assay [2].
`CC(=O)N[C@H]1O[C@H](CO[Si](C)(C)C(C)(C)C)[C@@]2(OS(=O)(=O)C=C2N)[C@H]1O[Si](C)(C)C(C)(C)C`: the pEC50 in assay [1], in assay [6], in assay [4] and in assay [3] was < 5.10 each time. This molecule also yielded a CC50 in assay [2] of 16 µM.
